In ChEMBL document CHEMBL1129541, “Synthesis and DNA interactions of benzimidazole dications which have activity against opportunistic infections” (J Med Chem, 1996):

What was measured:
[1] = tested on: Nucleic Acid; test: Thermal melting temperature determined for (dG-C)4 at a concentration of 3*10e-6 M base pairs at a ratio of 0.6 compound per base pair; type: nucleic-acid assay
Procedure, shortened: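 d(G-C)4 at 3×10^-6 M in duplex, in MES buffer (0.01 M MES, 1×10^-3 M EDTA, pH 6.2) with 0.1 M NaCl. Compound at 0.6 per base pair. The UV absorbance melting curve is recorded in 1 cm quartz cells, with temperature monitored by a thermistor in a reference cuvette.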

[2] = tested on: Nucleic Acid; test: Thermal melting temperature for poly(A).poly(U) at a concentration of 5*10e-5) M base pairs at a ratio of 0.6 compound per base pair; type: nucleic-acid assay
Procedure, shortened: (§1)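 Polymers at 5×10^-5 M base pairs in MES buffer (0.01 M MES, 1×10^-3 M EDTA, pH 6.2) with 0.1 M NaCl. Compound at 0.6 per base pair. Samples are in 1 cm reduced-volume quartz cells. UV absorbance melting curves are recorded, with temperature followed by a thermistor in a reference cuvette.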

[3] = tested on: Nucleic Acid; test: Thermal melting temperature determined for poly(dA).poly(dT) at a concentration of 5*10e-5) M base pairs at a ratio of 0.6 compound per base pair; type: nucleic-acid assay; procedure, shortened: as §1
[4] = tested on: Nucleic Acid; test: Binding constant for the sequence d(CGGAATTCGCG)2; design: unit not given here
[5] = tested on: Nucleic Acid; test: Thermal melting temperature for (dCGCGAATTCGCG)2 at a concentration of 3*10e-6 M base pairs at a ratio of one compound per oligomer duplex

SMILES	ΔTm [1]	ΔTm [2]	ΔTm [3]	K [4]	ΔTm [5]
N=C(N)c1ccc(-c2cc3ccc(C(=N)N)cc3[nH]2)cc1	2.5	3.9	> 26	4.5e+08	22.2
N=C(N)c1ccc2[nH]c(/C=C/c3nc4cc(C(=N)N)ccc4[nH]3)nc2c1	-1.5	0	> 26	5.3e+08	22.8
N=C(N)c1ccc2[nH]c(-c3ccc4[nH]c(CCCCc5nc6cc(-c7nc8cc(C(=N)N)ccc8[nH]7)ccc6[nH]5)nc4c3)nc2c1	0	0	> 26	4.5e+08	22.2
N=C(N)c1ccc2nc(Cc3nc4ccc(C(=N)N)cc4[nH]3)[nH]c2c1	0	-0.8	4.9	930000	2.8
N=C(N)c1ccc(OCCCCCOc2ccc(C(=N)N)cc2)cc1	0	0	12.8	2.3e+06	4.8

The next lines start with the values.

ΔTm [1]	ΔTm [2]	ΔTm [3]	K [4]	ΔTm [5]	SMILES
0	0	> 26	3.1e+08	20.8	c1cc2[nH]c(-c3ccc4[nH]c(CCCCc5nc6cc(-c7nc8cc(C9=NCCN9)ccc8[nH]7)ccc6[nH]5)nc4c3)nc2cc1C1=NCCN1
0	0	> 26	2e+09	28.5	c1cc2[nH]c(-c3ccc4[nH]c(CCc5nc6cc(-c7nc8cc(C9=NCCN9)ccc8[nH]7)ccc6[nH]5)nc4c3)nc2cc1C1=NCCN1
0.75	-1.1	> 26	7.6e+07	15.9	N=C(N)c1ccc2[nH]c(CCc3nc4cc(C(=N)N)ccc4[nH]3)nc2c1
0.5	-0.6	24.4	1.3e+07	10	N=C(N)c1ccc2[nH]c(CCCCc3nc4cc(C(=N)N)ccc4[nH]3)nc2c1
0.7	0.9	> 26	8.8e+07	16.4	c1cc2[nH]c(CCc3nc4cc(C5=NCCN5)ccc4[nH]3)nc2cc1C1=NCCN1
0.5	-1.5	25.5	5.2e+06	7.1	c1cc2[nH]c(CCCCc3nc4cc(C5=NCCN5)ccc4[nH]3)nc2cc1C1=NCCN1
0	-0.6	5.7	930000	2.8	c1cc2[nH]c(Cc3nc4cc(C5=NCCN5)ccc4[nH]3)nc2cc1C1=NCCN1
